In ChEMBL document CHEMBL4251693, “Indolylmaleimide Derivative IM-17 Shows Cardioprotective Effects in Ischemia-Reperfusion Injury” (ACS Med Chem Lett, 2018):
Activity calls are given as the source filed them. The calls are words filed in the database; no cut-off is given here. Peptide text beside a SMILES is read from it. * marks the point of attachment. Cbz = O=C(OCc1ccccc1)*

Key:
H9c2 [1] = assay: Cytoprotective activity against TBHP-induced necrosis in rat H9c2 cells incubated for 4 hrs by LDH release assay; format: functional, cell-based; settings: H9c2, 4 h
Procedure, shortened: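 Rat cardiomyoblast H9c2 cells treated with TBHP (300 μM) with or without test compound; necrotic cell death quantified by LDH release assay.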

Heart [2] = assay: Cardioprotective activity against Langendorff isolated Sprague-Dawley rat heart ischemia-reperfusion injury model assessed as suppression of creatine kinase release at 0.3 uM administered for 10 mins as infusion followed by 30 mins of global ischemia and 60 mins of reperfusion; format: functional, tissue-based
Procedure, shortened: (§1)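 Isolated rat hearts perfused in Langendorff mode with Krebs-Henseleit buffer. Compound (HCl salt) added to the perfusate for 10 min before no-flow global ischemia of 30 min, then 60 min reperfusion with flow restored. Left ventricular developed pressure recovery taken as heart function; creatine kinase released from myocardium taken as membrane integrity marker.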

HL-60 [3] = assay: Cytoprotective activity against H2O2-induced necrosis in human HL60 cells incubated for 1 hr followed by H2O2 stimulation by LDH release assay; format: functional, cell-based; settings: HL-60, 1 h
Procedure, shortened: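 Necrosis of HL-60 cells induced by H2O2 and quantified as lactate dehydrogenase release from the cytosol; IC50 derived.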

Heart [4] = assay: Cardioprotective activity against Langendorff isolated Sprague-Dawley rat heart ischemia-reperfusion injury model assessed as improvement in LVDP at 0.3 uM administered for 10 mins as infusion followed by 30 mins of global ischemia and 60 mins of reperfusion; format: functional, tissue-based; procedure, shortened: as §1
[5] = Stability in rat liver S9 fraction at 5 uM after 30 mins by HPLC method; format: ADME, subcellular; settings: s9, 0.5 h
H9c2 [6] = assay: Cytotoxicity against rat H9c2 cells at 30 uM; format: cell-based; settings: h9c2, 30 µM
Rattus norvegicus [7] = assay: Cardioprotective activity against Sprague-Dawley rat ischemia reperfusion-induced arrhythmia model assessed as ventricular fibrillation time at 1 mg/kg, iv administered 5 mins before ischemia (reference value: 95.3 +/- 13 sec); format: functional
Rattus norvegicus [8] = assay: Toxicity in Sprague-Dawley rat ischemia reperfusion-induced arrhythmia model assessed as mortality at 3 mg/kg, iv administered 1 min before reperfusion (reference value: 75%); format: organism-based; settings: in vivo
Rattus norvegicus [9] = assay: Toxicity in Sprague-Dawley rat ischemia reperfusion-induced arrhythmia model assessed as mortality at 3 mg/kg, iv administered 5 mins before ischemia (reference value: 60%); format: organism-based; settings: in vivo
Rattus norvegicus [10] = assay: Toxicity in Sprague-Dawley rat ischemia reperfusion-induced arrhythmia model assessed as mortality at 1 mg/kg, iv administered 5 mins before ischemia (reference value: 60%); format: organism-based; settings: in vivo
Rattus norvegicus [11] = assay: Cardioprotective activity against Sprague-Dawley rat ischemia reperfusion-induced arrhythmia model assessed as ventricular fibrillation time at 3 mg/kg, iv administered 1 min before reperfusion (reference value: 96.3 +/- 24.1 sec); format: functional
Rattus norvegicus [12] = assay: Cardioprotective activity against Sprague-Dawley rat ischemia reperfusion-induced arrhythmia model assessed as ventricular fibrillation time at 3 mg/kg, iv administered 5 mins before ischemia (reference value: 95.3 +/- 13 sec); format: functional
Heart [13] = assay: Cardioprotective activity against Langendorff isolated Sprague-Dawley rat heart ischemia-reperfusion injury model assessed as suppression of creatine kinase release at 3 uM administered for 10 mins as infusion followed by 30 mins of global ischemia and 60 mins of reperfusion; format: functional, tissue-based; procedure, shortened: as §1
Heart [14] = assay: Cardioprotective activity against Langendorff isolated Sprague-Dawley rat heart ischemia-reperfusion injury model assessed as improvement in LVDP at 3 uM administered for 10 mins as infusion followed by 30 mins of global ischemia and 60 mins of reperfusion; format: functional, tissue-based; procedure, shortened: as §1
Jurkat [15] = assay: Cytoprotective activity against FasL-induced apoptosis in human Jurkat cells assessed as increase in cell viability at 100 uM incubated for 1 hr followed by FasL stimulation measured after 18 hrs by Alamar blue assay; format: functional, cell-based
Procedure, shortened: (§2)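 Jurkat cells exposed to FasL (100 ng/mL, 18 h) with or without test agent (10 μM) or Z-VAD (100 μM). Viability measured by AlamarBlue and morphology by phase-contrast imaging.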

HL-60 [16] = assay: Cytoprotective activity against actinomycin D-induced apoptosis in human HL60 cells assessed as increase in cell viability at 100 uM incubated for 1 hr followed by actinomycin D stimulation measured after 6 hrs by Alamar blue assay; format: functional, cell-based
Procedure, shortened: (§3)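 HL-60 cells given a death inducer with or without test agent (10 μM) or Z-VAD (100 μM). Inducers were actinomycin D 1 μM for 6 h, camptothecin 1 μM for 6 h, etoposide 100 μM for 4 h, FasL 100 ng/mL for 18 h, H2O2 100 μM for 3 h, and TBHP 30 μM for 3 h. Viability read by AlamarBlue.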

HL-60 [17] = assay: Cytoprotective activity against camptothecin-induced apoptosis in human HL60 cells assessed as increase in cell viability at 100 uM incubated for 1 hr followed by camptothecin stimulation measured after 6 hrs by Alamar blue assay; format: functional, cell-based; procedure, shortened: as §3
Jurkat [18] = assay: Cytoprotective activity against FasL-induced apoptosis in human Jurkat cells assessed as increase in cell viability at 100 uM incubated for 1 hr followed by FasL stimulation measured after 18 hrs by phase contrast microscopy; format: functional, cell-based; procedure, shortened: as §2
HL-60 [19] = assay: Cytoprotective activity against TBHP-induced necrosis in human HL60 cells assessed as increase in cell viability at 100 uM incubated for 1 hr followed by TBHP stimulation measured after 3 hrs by Alamar blue assay; format: functional, cell-based
HL-60 [20] = assay: Cytoprotective activity against H2O2-induced apoptosis in human HL60 cells assessed as increase in cell viability at 100 uM incubated for 1 hr followed by H2O2 stimulation measured after 4 hrs by phase contrast microscopy; format: functional, cell-based
Procedure, shortened: (§4)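 HL-60 cells exposed to low-level H2O2 (30 μM, 4 h) with or without test agent (10 μM) or Z-VAD (100 μM). Viability read by AlamarBlue; morphology by phase-contrast imaging.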

HL-60 [21] = assay: Cytoprotective activity against H2O2-induced necrosis in human HL60 cells assessed as increase in cell viability at 100 uM incubated for 1 hr followed by H2O2 stimulation measured after 3 hrs by Alamar blue assay; format: functional, cell-based; procedure, shortened: as §3
HL-60 [22] = assay: Cytoprotective activity against H2O2-induced apoptosis in human HL60 cells assessed as increase in cell viability at 100 uM incubated for 1 hr followed by H2O2 stimulation measured after 4 hrs by Alamar blue assay; format: functional, cell-based; procedure, shortened: as §4
HL-60 [23] = assay: Cytoprotective activity against Fas ligand-induced apoptosis in human HL60 cells assessed as increase in cell viability at 100 uM incubated for 1 hr followed by Fas ligand stimulation measured after 18 hrs by Alamar blue assay; format: functional, cell-based; procedure, shortened: as §3
HL-60 [24] = assay: Cytoprotective activity against etoposide-induced apoptosis in human HL60 cells assessed as increase in cell viability at 100 uM incubated for 1 hr followed by etoposide stimulation measured after 4 hrs by Alamar blue assay; format: functional, cell-based; procedure, shortened: as §3
HL-60 [25] = assay: Cytoprotective activity against H2O2-induced necrosis in human HL60 cells assessed as increase in cell viability at 1 to 5 mM incubated for 1 hr followed by H2O2 stimulation measured after 3 hrs by Alamar blue assay; format: functional, cell-based
Procedure, shortened: (§5)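 HL-60 cells treated with H2O2 (100 μM, 3 h) with or without various cell death inhibitors (cyclophilin D, PARP-1, necroptosis, autophagy). Viability read by AlamarBlue.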

Jurkat [26] = assay: Cytoprotective activity against FasL-induced necroptosis in human Jurkat cells assessed as increase in cell viability at 30 uM incubated for 1 hr followed by FasL stimulation measured after 20 hrs by Alamar blue assay; format: functional, cell-based
Procedure, shortened: (§6)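 Jurkat necroptosis induced with FasL (100 ng/mL, 20 h) together with Z-VAD (100 μM) or cycloheximide (5 μM). Test agents were run at 10 μM alongside a necroptosis inhibitor at 30 μM. Viability read by AlamarBlue; morphology examined by phase-contrast imaging.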

Jurkat [27] = assay: Cytoprotective activity against Z-VAD-induced necroptosis in human Jurkat cells assessed as increase in cell viability at 30 uM incubated for 1 hr followed by Z-VAD stimulation by phase contrast microscopy; format: functional, cell-based; procedure, shortened: as §6
Jurkat [28] = assay: Cytoprotective activity against Z-VAD-induced necroptosis in human Jurkat cells assessed as increase in cell viability at 30 uM incubated for 1 hr followed by Z-VAD stimulation by Alamar blue assay; format: functional, cell-based; procedure, shortened: as §6
Jurkat [29] = assay: Cytoprotective activity against FasL-induced necroptosis in human Jurkat cells assessed as increase in cell viability at 30 uM incubated for 1 hr followed by FasL stimulation measured after 20 hrs by phase contrast microscopy; format: functional, cell-based; procedure, shortened: as §6
HL-60 [30] = assay: Cytoprotective activity against H2O2-induced necrosis in human HL60 cells assessed as increase in cell viability at 1 to 10 uM incubated for 1 hr followed by H2O2 stimulation measured after 3 hrs by Alamar blue assay; format: functional, cell-based; procedure, shortened: as §5
Jurkat [31] = assay: Cytoprotective activity against CHX-induced necroptosis in human Jurkat cells assessed as increase in cell viability at 30 uM incubated for 1 hr followed by CHX stimulation by Alamar blue assay; format: functional, cell-based; procedure, shortened: as §6
Jurkat [32] = assay: Cytoprotective activity against CHX-induced necroptosis in human Jurkat cells assessed as increase in cell viability at 30 uM incubated for 1 hr followed by CHX stimulation by phase contrast microscopy; format: functional, cell-based; procedure, shortened: as §6
HL-60 [33] = assay: Cytoprotective activity against H2O2-induced necrosis in human HL60 cells assessed as increase in cell viability at 10 to 100 uM incubated for 1 hr followed by H2O2 stimulation measured after 3 hrs by Alamar blue assay; format: functional, cell-based; procedure, shortened: as §5

CCCNC1=C(c2cn(C)c3ccccc23)C(=O)N(C)C1=O
IC50 (H9c2 [1]): 4.4 µM
Activity (Heart [2]): Active
IC50 (HL-60 [3]): 0.44 µM
Activity (Heart [4]): Active
Stability [5]: Unstable
Activity (H9c2 [6]): Non-Toxic

CN1C(=O)C(NCCCCN)=C(c2cn(C)c3ccccc23)C1=O
IC50 (HL-60 [3]): 1.3 µM

CN1C(=O)C(NCCCCO)=C(c2cn(C)c3ccccc23)C1=O
IC50 (HL-60 [3]): 1.1 µM

CN1C(=O)C(NCCN)=C(c2cn(C)c3ccccc23)C1=O.Cl
Time (Rattus norvegicus [7]): 38.2 s
mortality (Rattus norvegicus [8]): 20%
mortality (Rattus norvegicus [9]): 0%
mortality (Rattus norvegicus [10]): 20%
Time (Rattus norvegicus [11]): 57 s
Time (Rattus norvegicus [12]): 0 s

CN1C(=O)C(NCCN)=C(c2cn(C)c3ccccc23)C1=O [listing 1 of 2 here]
Activity (Heart [13]): Active
Activity (Heart [14]): Active

CN1C(=O)C(NCCO)=C(c2cn(C)c3ccccc23)C1=O
IC50 (HL-60 [3]): 1.3 µM

COC(=O)C[C@H](NC(=O)[C@H](C)NC(=O)[C@@H](NC(=O)OCc1ccccc1)C(C)C)C(=O)O (Cbz-Val-Ala-Asp(OMe)-OH)
Activity (Jurkat [15]): Active
Activity (HL-60 [16]): Active
Activity (HL-60 [17]): Active
Activity (Jurkat [18]): Active
Activity (HL-60 [19]): inactive
Activity (HL-60 [20]): Active
Activity (HL-60 [21]): inactive
Activity (HL-60 [22]): Active
Activity (HL-60 [23]): Active
Activity (HL-60 [24]): Active

Cn1cnc(N)c2ncnc1-2
Activity (HL-60 [25]): inactive

CCCCNC1=C(c2cn(C)c3ccccc23)C(=O)N(C)C1=O
IC50 (HL-60 [3]): 0.42 µM

CN1C(=O)C(Cc2c[nH]c3ccccc23)NC1=S (configuration not stated)
Activity (Jurkat [26]): Active
Activity (Jurkat [27]): Active
Activity (Jurkat [28]): Active
Activity (Jurkat [29]): Active
Activity (HL-60 [30]): inactive
Activity (Jurkat [31]): Active
Activity (Jurkat [32]): Active

CN1C(=O)C(NCCCO)=C(c2cn(C)c3ccccc23)C1=O
IC50 (HL-60 [3]): 1.9 µM

CN1C(=O)C(NCCN)=C(c2cn(C)c3ccccc23)C1=O [listing 2 of 2 here]
IC50 (H9c2 [1]): 4.9 µM
IC50 (HL-60 [3]): 1 µM
Stability [5]: Stable
Activity (H9c2 [6]): Non-Toxic

CN1C(=O)C(NCCCN)=C(c2cn(C)c3ccccc23)C1=O
IC50 (HL-60 [3]): 1.3 µM

CCCCCCNC1=C(c2cn(C)c3ccccc23)C(=O)N(C)C1=O
IC50 (HL-60 [3]): 0.38 µM

CN1C(=O)C(c2c[nH]c3ccccc23)=C(c2cn(CCCN)c3ccccc23)C1=O
IC50 (H9c2 [1]): 3 µM
Activity (H9c2 [6]): Toxic

CNC1=C(c2cn(C)c3ccccc23)C(=O)N(C)C1=O
IC50 (HL-60 [3]): 0.91 µM

O=C1NCCc2c(OCCCCN3CCCCC3)cccc21
Activity (HL-60 [33]): inactive
